From ChEMBL document CHEMBL1141134, “Scaffold hopping with molecular field points: identification of a cholecystokinin-2 (CCK2) receptor pharmacophore and its use in the design of a prototypical series of pyrrole- and imidazole-based CCK2 antagonists” (J Med Chem, 2005)

Columns and labels:
[1] = biological target: T1, Cholecystokinin receptor type A (Cavia porcellus, UniProt Q63931); test: Inhibition of 20 pM [125I]BH-CCK-8S binding to guinea pig pancreas membrane Cholecystokinin 1 receptor
T1 sequence (Q63931 whole entry): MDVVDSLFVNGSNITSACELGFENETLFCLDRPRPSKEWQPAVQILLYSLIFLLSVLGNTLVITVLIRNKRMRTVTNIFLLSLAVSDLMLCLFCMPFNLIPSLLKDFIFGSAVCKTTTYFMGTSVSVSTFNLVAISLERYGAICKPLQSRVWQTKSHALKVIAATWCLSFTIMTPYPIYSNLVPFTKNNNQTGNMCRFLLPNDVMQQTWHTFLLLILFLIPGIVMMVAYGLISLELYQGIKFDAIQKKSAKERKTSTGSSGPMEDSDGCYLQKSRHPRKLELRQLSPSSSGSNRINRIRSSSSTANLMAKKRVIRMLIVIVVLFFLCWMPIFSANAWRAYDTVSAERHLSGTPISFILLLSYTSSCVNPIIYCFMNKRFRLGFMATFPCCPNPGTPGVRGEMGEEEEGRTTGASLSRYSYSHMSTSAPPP
In short: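 Competition binding in guinea pig pancreas cell homogenates against 20 pM [125I]BH-CCK-8S; pKi ± SEM derived from at least three separate experiments.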

[2] = Log D value was measured in octanol/buffer (pH 7.5); type: physicochemical
In short: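 Partition between octanol and buffer at pH 7.5.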

[3] = biological target: T2, Gastrin/cholecystokinin type B receptor (Mus musculus, UniProt P56481); test: Inhibition of 20 pM [125I]BH-CCK-8S binding to mouse cortical membrane Cholecystokinin 2 receptor
T2 sequence (P56481 whole entry): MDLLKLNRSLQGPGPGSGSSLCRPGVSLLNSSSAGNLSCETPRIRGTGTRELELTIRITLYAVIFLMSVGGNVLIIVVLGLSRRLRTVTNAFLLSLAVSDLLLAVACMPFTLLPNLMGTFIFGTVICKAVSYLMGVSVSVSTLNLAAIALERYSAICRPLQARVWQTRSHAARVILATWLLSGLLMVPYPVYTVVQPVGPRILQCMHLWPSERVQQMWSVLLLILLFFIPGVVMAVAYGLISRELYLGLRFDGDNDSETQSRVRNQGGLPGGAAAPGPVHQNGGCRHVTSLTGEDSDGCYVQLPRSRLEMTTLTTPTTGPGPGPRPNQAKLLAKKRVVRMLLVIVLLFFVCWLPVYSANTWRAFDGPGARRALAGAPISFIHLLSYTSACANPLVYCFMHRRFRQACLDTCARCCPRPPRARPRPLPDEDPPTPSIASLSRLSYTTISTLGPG
In short: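 Competition binding in mouse cortical membrane homogenates against 20 pM [125I]BH-CCK-8S tracer; pKi ± SEM from at least three separate experiments.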

[4] = Percent material excreted unchanged was detected in the bile by i.v. administration (10 uM/Kg) to anesthetized rat; type: ADME; details: iv, read-out: Activity
In short: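 Anesthetized rats dosed iv bolus at 10 μmol/kg; bile duct cannulated, bile collected in 15 min intervals over 150 min total; unchanged compound measured by HPLC, reported as percent excreted.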

[5] = Percent material excreted unchanged was detected in the bile by i.v. administration (1 or 10 uM/Kg) to anesthetized rat; type: ADME; details: iv, read-out: Activity
In short: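 Anesthetized rats, iv bolus at 1 or 10 μmol/kg; bile duct cannulated, bile collected in 15 min intervals over 150 min total; unchanged compound in bile quantified by HPLC, expressed as percent of dose. Compounds given as bis(N-methyl-D-glucamine) salts.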

[6] = biological target: T3, Gastrin/cholecystokinin type B receptor (Mus musculus) (UniProt P56481); test: Loss of Cholecystokinin 2 receptor activity relative to parent compound; type: functional
T3 sequence (whole entry): T2 sequence (P56481 whole entry)

In the case of CNC[C@H](O)[C@@H](O)[C@H](O)[C@H](O)CO.O=C(Nc1cc(CO)cc(CO)c1)c1[nH]c(-c2ccc3ccccc3c2)nc1CC1CCCCCC1, the Ki [1] is reported as 3160 nM, the logD [2] is reported as > 4 and the Ki [3] is reported as 3980 nM. For the same molecule, the dose excreted [4] was 1%.

Work on O=C(O)c1cc(NC(=O)c2[nH]c(-c3ccccc3)nc2CC23CC4CC(CC(C4)C2)C3)cc(C(=O)O)c1 yielded a Ki [1] of 3160 nM and a Ki [3] of 158 nM.

With CNC[C@H](O)[C@@H](O)[C@H](O)[C@H](O)CO.O=C(NCC12CC3CC(CC(C3)C1)C2)c1cc2nc[nH]c2cc1C(=O)N[C@@H](Cc1ccccc1)C(=O)Nc1cc(CO)cc(CO)c1 the Ki [1] was 3980 nM, the logD [2] was 3.7 and the dose excreted [5] was 22%.

O=C(O)c1cc(NC(=O)[C@H](Cc2ccccc2)NC(=O)c2ccccc2C(=O)NCC23CC4CC(CC(C4)C2)C3)cc(C(=O)O)c1 gave a Ki [3] of 31.6 nM.

With CNC[C@H](O)[C@@H](O)[C@H](O)[C@H](O)CO.O=C(O)c1cccc(NC(=O)[C@H](Cc2ccccc2)NC(=O)c2cc3[nH]cnc3cc2C(=O)NCC23CC4CC(CC(C4)C2)C3)c1 the Ki [1] was 5010 nM, the logD [2] was 1.1 and the Ki [3] was 398 nM. For the same molecule, the dose excreted [5] was 39%.

CNC[C@H](O)[C@@H](O)[C@H](O)[C@H](O)CO.O=C(O)c1cc(NC(=O)c2cc(-c3ccc4ccccc4c3)[nH]c2CC2CCCCCC2)cc(C(=O)O)c1 showed a Ki [1] of 2510 nM, a logD [2] of 1.4 and a Ki [3] of 200 nM. It also gave a dose excreted [4] of 59%.

Work on CN(C(=O)[C@H](Cc1ccccc1)NC(=O)c1cc2[nH]cnc2cc1C(=O)NCC12CC3CC(CC(C3)C1)C2)c1cc(C(=O)O)cc(C(=O)O)c1 yielded a Ki [1] of 3980 nM and an Activity [6] of 2.

Molecule O=C(O)c1cc(NC(=O)[C@H](Cc2ccccc2)NC(=O)C2C3c4ccccc4C(c4ccccc43)C2C(=O)NCC23CC4CC(CC(C4)C2)C3)cc(C(=O)O)c1 (some centres not stated) has a Ki [1] of 2000 nM.

With O=C(O)c1cc(NC(=O)c2cc(-c3ccccc3)[nH]c2CCC23CC4CC(CC(C4)C2)C3)cc(C(=O)O)c1 the Ki [1] was 5010 nM and the Ki [3] was 200 nM.

Molecule O=C(O)c1cc(NC(=O)c2[nH]c(-c3ccccc3)nc2CC2CCCCCC2)cc(C(=O)O)c1 has a Ki [1] of 7940 nM.

CNC[C@H](O)[C@@H](O)[C@H](O)[C@H](O)CO.O=C(O)c1cc(NC(=O)c2[nH]c(-c3ccc4ccccc4c3)nc2CC2CCCCCC2)cc(C(=O)O)c1 showed a Ki [1] of 3160 nM, a logD [2] of 0.7 and a dose excreted [4] of 53%.

For O=C(O)c1cc(NC(=O)c2[nH]c(-c3ccccc3)nc2CCC23CC4CC(CC(C4)C2)C3)cc(C(=O)O)c1, the Ki [1] was 6310 nM and the Ki [3] was 631 nM.

For CNC[C@H](O)[C@@H](O)[C@H](O)[C@H](O)CO.O=C(O)c1cccc(NC(=O)c2cc(-c3ccc4ccccc4c3)[nH]c2CC2CCCCCC2)c1, the Ki [1] was 3980 nM, the logD [2] was 2.9 and the Ki [3] was 1260 nM. The dose excreted [4] was 6%.

For O=C(O)c1cc(NC(=O)c2[nH]c(-c3ccc4[nH]ccc4c3)nc2CC2CCCCCC2)cc(C(=O)O)c1, the Ki [1] was 5010 nM and the Ki [3] was 1000 nM.

With O=C(O)CCNC(=O)c1cc(-c2ccccc2)[nH]c1CC12CC3CC(CC(C3)C1)C2 the Ki [1] was 10000 nM and the Ki [3] was 3160 nM.

For CNC[C@H](O)[C@@H](O)[C@H](O)[C@H](O)CO.O=C(O)c1cc(NC(=O)[C@H](Cc2ccccc2)NC(=O)c2cc3[nH]cnc3cc2C(=O)NCC23CC4CC(CC(C4)C2)C3)cc(C(=O)O)c1, the Ki [1] was 1580 nM, the logD [2] was -2.3 and the Ki [3] was 5.01 nM. For the same molecule, the dose excreted [5] was 45%.

CNC[C@H](O)[C@@H](O)[C@H](O)[C@H](O)CO.O=C(O)c1cccc(NC(=O)c2[nH]c(-c3ccc4ccccc4c3)nc2CC2CCCCCC2)c1 gave a logD [2] of 2.8, a Ki [3] of 794 nM and a dose excreted [4] of 5%.

Work on O=C(O)c1cc(NC(=O)c2cc(-c3ccccc3)[nH]c2CC23CC4CC(CC(C4)C2)C3)cc(C(=O)O)c1 yielded a Ki [1] of 7940 nM and a Ki [3] of 126 nM.

CN(C(=O)c1cc2[nH]cnc2cc1C(=O)NCC12CC3CC(CC(C3)C1)C2)[C@@H](Cc1ccccc1)C(=O)Nc1cc(C(=O)O)cc(C(=O)O)c1 showed a Ki [3] of 25.1 nM and an Activity [6] of 0.7.

With O=C(O)c1cc(NC(=O)[C@H](Cc2ccccc2)NC(=O)c2cc3cc[nH]c3cc2C(=O)NCC23CC4CC(CC(C4)C2)C3)cc(C(=O)O)c1 the Ki [1] was 3980 nM and the Ki [3] was 1 nM.

With O=C(O)c1cc(NC(=O)c2cc(-c3ccccc3)[nH]c2CC2CCCCCC2)cc(C(=O)O)c1 the Ki [1] was 7940 nM and the Ki [3] was 251 nM.
